Measurements as given in ChEMBL document CHEMBL3045116, “Synthesis and biological evaluation of 2-(5-substituted-1-((diethylamino)methyl)-2-oxoindolin-3-ylidene)-N-substituted-hydrazinecarbothioamides” (Med Chem Res, 2013).

Tests used:
[1] = tested on: Respiratory syncytial virus; assay: Antiviral activity against Respiratory syncytial virus infected human HeLa cells assessed as reduction of virus-induced cytopathic effect after 3 days by colorimetric formazan-based MTS assay; assay type: functional, organism-based; details: 72 h
In short: (§1)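 Confluent cell monolayers were infected with 100 CCID50 of virus, and serial dilutions of compound were added at the time of infection.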

[2] = tested on: Vesicular stomatitis virus; assay: Antiviral activity against Vesicular stomatitis virus infected human HeLa cells assessed as reduction of virus-induced cytopathic effect after 3 days by colorimetric formazan-based MTS assay; assay type: functional, organism-based; details: 72 h; in short: as §1
[3] = tested on: Human alphaherpesvirus 1; assay: Antiviral activity against Human herpesvirus 1 strain KOS infected human HEL cells assessed as reduction of virus-induced cytopathic effect after 3 days by colorimetric formazan-based MTS assay; assay type: functional, organism-based; details: Human alphaherpesvirus 1, KOS, 72 h; in short: as §1
[4] = tested on: Vaccinia virus; assay: Antiviral activity against Vaccinia virus infected human HEL cells assessed as reduction of virus-induced cytopathic effect after 3 days by colorimetric formazan-based MTS assay; assay type: functional, organism-based; details: Orthopoxvirus vaccinia, 72 h; in short: as §1
[5] = tested on: Respirovirus muris; assay: Antiviral activity against Sendai virus infected African green monkey Vero cells assessed as reduction of virus-induced cytopathic effect after 3 days by colorimetric formazan-based MTS assay; assay type: functional, organism-based; details: 72 h
[6] = Cytotoxicity against Homo sapiens (human) HEL cells assessed as change in cellular morphology; assay type: cell-based
[7] = tested on: Salmonella typhi; assay: Antibacterial activity against Salmonella enterica subsp. enterica serovar Typhi assessed as growth inhibition at 50 ug/ml by cup-plate method (reference value: 8 to 10 mm); assay type: functional; details: read-out: DIZ
[8] = tested on: Coxsackievirus B4; assay: Antiviral activity against Human coxsackievirus B4 infected human HeLa cells assessed as reduction of virus-induced cytopathic effect after 3 days by colorimetric formazan-based MTS assay; assay type: functional, organism-based; details: Enterovirus B, 72 h; in short: as §1
[9] = tested on: CCRF-CEM; assay: Cytotoxicity against Homo sapiens (human) CEM cells assessed as growth inhibition after 72 hr by coulter counter analysis; assay type: functional, cell-based
In short: (§2)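 Cells in growth medium were allowed to proliferate with variable compound amounts at 37 °C in a humidified CO2 atmosphere. Incubation ran 48 h for L1210, 72 h for CEM and 96 h for HeLa. Cells were then counted with a Coulter counter.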

[10] = tested on: Aspergillus niger; assay: Antifungal activity against Aspergillus niger assessed as growth inhibition at 50 ug/ml by cup-plate method (reference value: 8 to 10 mm); assay type: functional; details: read-out: DIZ
[11] = Cytotoxicity against Chlorocebus aethiops (African green monkey) Vero cells assessed as change in cellular morphology; assay type: cell-based; details: chlorocebus sabaeus
[12] = tested on: Human alphaherpesvirus 2; assay: Antiviral activity against Human herpesvirus 2 strain G infected human HEL cells assessed as reduction of virus-induced cytopathic effect after 3 days by colorimetric formazan-based MTS assay; assay type: functional, organism-based; details: Human alphaherpesvirus 2, strain G, 72 h; in short: as §1
[13] = tested on: Punta Toro virus; assay: Antiviral activity against Punta Toro virus infected in African green monkey Vero cells assessed as reduction of virus-induced cytopathic effect after 3 days by colorimetric formazan-based MTS assay; assay type: functional, organism-based; details: 72 h; in short: as §1
[14] = tested on: Influenza A virus H3N2; assay: Antiviral activity against Influenza A virus H3N2 infected MDCK cells assessed as reduction of virus-induced cytopathic effect after 3 days by colorimetric formazan-based MTS assay; assay type: functional, organism-based; details: 72 h; in short: as §1
[15] = (§3) Cytotoxicity against Homo sapiens (human) HeLa cells assessed as change in cellular morphology; assay type: cell-based; details: HeLa cells
In short: (§4)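 Uninfected cells were exposed to compound in parallel with the antiviral cultures. The read-out is the minimum cytotoxic concentration that causes a microscopically detectable alteration of normal cell morphology.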

[16] = tested on: HeLa; assay: as §3; assay type: cell-based; details: hela; in short: as §4
[17] = tested on: Candida albicans; assay: Antifungal activity against Candida albicans assessed as growth inhibition at 50 ug/ml by cup-plate method (reference value: 8 to 10 mm); assay type: functional; details: read-out: DIZ
[18] = tested on: L1210; assay: Cytotoxicity against Mus musculus (mouse) L1210 cells assessed as growth inhibition after 48 hr by coulter counter analysis; assay type: functional, cell-based; details: L1210, 48 h; in short: as §2
[19] = tested on: Feline infectious peritonitis virus; assay: Antiviral activity against Feline Infectious peritonitis virus infected cat CRFK cells assessed as reduction of virus-induced cytopathic effect after 3 days by colorimetric formazan-based MTS assay; assay type: functional, organism-based; details: Alphacoronavirus 1, CRFK, 72 h; in short: as §1
[20] = tested on: Proteus vulgaris; assay: Antibacterial activity against Proteus vulgaris assessed as growth inhibition at 50 ug/ml by cup-plate method (reference value: 8 to 10 mm); assay type: functional; details: read-out: DIZ
[21] = tested on: Bacillus subtilis; assay: Antibacterial activity against Bacillus subtilis assessed as growth inhibition at 50 ug/ml by cup-plate method (reference value: 8 to 10 mm); assay type: functional; details: read-out: DIZ
[22] = tested on: Felid alphaherpesvirus 1; assay: Antiviral activity against Felid herpesvirus 1 infected cat CRFK cells assessed as reduction of virus-induced cytopathic effect after 3 days by colorimetric formazan-based MTS assay; assay type: functional, organism-based; details: Felid alphaherpesvirus 1, CRFK, 72 h
In short: (§5)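 Cells grown to confluency in 96-well plates ([…], Vero for lines 9–10) were infected with 100 CCID50 of virus, and serial compound dilutions were added at infection. Plates were incubated at 37 °C for 3 days, until complete CPE appeared in untreated virus controls.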

[23] = tested on: Vesicular stomatitis virus; assay: Antiviral activity against Vesicular stomatitis virus infected human HEL cells assessed as reduction of virus-induced cytopathic effect after 3 days by colorimetric formazan-based MTS assay; assay type: functional, organism-based; details: 72 h; in short: as §1
[24] = tested on: Klebsiella pneumoniae; assay: Antibacterial activity against Klebsiella pneumoniae assessed as growth inhibition at 50 ug/ml by cup-plate method (reference value: 8 to 10 mm); assay type: functional; details: read-out: DIZ
[25] = tested on: Staphylococcus aureus; assay: Antibacterial activity against Staphylococcus aureus assessed as growth inhibition at 50 ug/ml by cup-plate method (reference value: 8 to 10 mm); assay type: functional; details: read-out: DIZ
[26] = tested on: Influenza B virus; assay: Antiviral activity against Influenza B virus infected in MDCK cells assessed as reduction of virus-induced cytopathic effect after 3 days by colorimetric formazan-based MTS assay; assay type: functional, organism-based; details: 72 h; in short: as §1
[27] = tested on: Human alphaherpesvirus 1; assay: Antiviral activity against acyclovir-resistant thymidine kinase negative Human herpesvirus 1 strain KOS infected human HEL cells assessed as reduction of virus-induced cytopathic effect after 3 days by colorimetric formazan-based MTS assay; assay type: functional, organism-based; details: Human alphaherpesvirus 1, KOS, 72 h; in short: as §1
[28] = Cytotoxicity against Felis catus (cat) CRFK cells assessed as change in cellular morphology; assay type: cell-based; details: crfk; in short: as §4
[29] = (§6) Cytotoxicity against MDCK cells assessed as change in cellular morphology; assay type: cell-based, Canis lupus familiaris; details: dog, MDCK cells; in short: as §4
[30] = tested on: MDCK; assay: as §6; assay type: cell-based, Canis lupus familiaris; details: dog, mdck; in short: as §4
[31] = tested on: Escherichia coli; assay: Antibacterial activity against Escherichia coli assessed as growth inhibition at 50 ug/ml by cup-plate method (reference value: 8 to 10 mm); assay type: functional; details: read-out: DIZ
[32] = Inhibition of beta lactamase assessed as time for decolorization of iodine (reference value: 79.5 secs)
[33] = tested on: Influenza A virus; assay: Antiviral activity against Unidentified Influenza A virus (H1N1) infected MDCK cells assessed as reduction of virus-induced cytopathic effect after 3 days by colorimetric formazan-based MTS assay; assay type: functional, organism-based; details: 72 h; in short: as §1
[34] = tested on: Human respirovirus 3; assay: Antiviral activity against Human parainfluenza virus 3 infected African green monkey Vero cells assessed as reduction of virus-induced cytopathic effect after 3 days by colorimetric formazan-based MTS assay; assay type: functional, organism-based; details: Human respirovirus 3, Vero, 72 h; in short: as §5
[35] = tested on: Coxsackievirus B4; assay: Antiviral activity against Human coxsackievirus B4 infected African green monkey Vero cells assessed as reduction of virus-induced cytopathic effect after 3 days by colorimetric formazan-based MTS assay; assay type: functional, organism-based; details: Enterovirus B, 72 h; in short: as §1
[36] = tested on: Mammalian orthoreovirus 1; assay: Antiviral activity against Mammalian orthoreovirus 1 infected African green monkey Vero cells assessed as reduction of virus-induced cytopathic effect after 3 days by colorimetric formazan-based MTS assay; assay type: functional, organism-based; details: Mammalian orthoreovirus 1, Vero, 72 h; in short: as §5
[37] = Inhibition of beta lactamase assessed as increase in time taken for iodine decolorization relative to control; design: concentration or dose not given beside the values; details: concentration not given here

Structure (SMILES)	EC50 [1] [µM]	EC50 [2] [µM]	EC50 [3] [µM]	EC50 [4] [µM]	EC50 [5] [µM]	MCC [6] [µM]	zone of inhibition at 50 µg/mL [7] [mm]	EC50 [8] [µM]	IC50 [9] [µM]	zone of inhibition at 50 µg/mL [10] [mm]	MCC [11] [µM]	EC50 [12] [µM]	EC50 [13] [µM]	EC50 [14] [µM]	MCC [15] [µM]	CC50 [16] [µM]	zone of inhibition at 50 µg/mL [17] [mm]	IC50 [18] [µM]	EC50 [19] [µM]	zone of inhibition at 50 µg/mL [20] [mm]	other results
CCN(CC)CN1C(=O)/C(=N/NC(=S)Nc2ccc(OC)cc2)c2cc(Cl)ccc21	> 0.8	> 0.8	> 20	> 20	> 0.8	100	21	> 0.8	6.9	11	4	> 20	> 0.8	> 0.8	4	13.2	11	11	> 0.8	21	zone of inhibition at 50 µg/mL [21]: 11 mm; EC50 [22]: > 0.8 µM; EC50 [23]: > 20 µM; zone of inhibition at 50 µg/mL [24]: 11 mm; zone of inhibition at 50 µg/mL [25]: 11 mm; EC50 [26]: > 0.8 µM; EC50 [27]: > 20 µM; CC50 [28]: 3.6 µM; MCC [29]: ≥ 800 nM; CC50 [30]: 11.1 µM; zone of inhibition at 50 µg/mL [31]: 11 mm; TIME [32]: 0.0466 h; EC50 [33]: > 0.8 µM; EC50 [34]: > 0.8 µM; EC50 [35]: > 0.8 µM; EC50 [36]: > 0.8 µM; inhibition [37]: 52.6%
CCN(CC)CN1C(=O)/C(=N/NC(=S)Nc2ccc(Cl)cc2)c2cc(Cl)ccc21	> 20	> 20	> 20	> 20	> 20	100	21	> 20	> 125	21	100	> 20	> 20	> 0.8	100	9.4	21	> 125	> 4	21	zone of inhibition at 50 µg/mL [21]: 21 mm; EC50 [22]: > 4 µM; EC50 [23]: > 20 µM; zone of inhibition at 50 µg/mL [24]: 11 mm; zone of inhibition at 50 µg/mL [25]: 21 mm; EC50 [26]: > 0.8 µM; EC50 [27]: > 20 µM; CC50 [28]: 9.1 µM; MCC [29]: ≥ 800 nM; CC50 [30]: 2.4 µM; zone of inhibition at 50 µg/mL [31]: 21 mm; TIME [32]: 0.0395 h; EC50 [33]: > 0.8 µM; EC50 [34]: > 20 µM; EC50 [35]: > 20 µM; EC50 [36]: > 20 µM; inhibition [37]: 44.2%
